Assay outcomes (PubChem BioAssay)
Rows were chosen to be rich in hits. Some 3.7% of all compounds tested hit in one or more screens of this group.
EBI2 block: EBI2 receptor antagonists, beta-arrestin recruitment, primary screen, cell-based, luminescence, 7a,25-OHC stimulation, uHTS | G-protein coupled receptor 183 (Homo sapiens), P32249 | 7a,25-OHC stimulated | inhibition, % at 5 µM | 360,000 tested, 0.81% active; in the data active means inhibition above about 38%;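 further: enzyme fragment complementation signal reports receptor beta-arrestin coupling in cells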
Myeloid diff MLP: induction of myeloid progenitor differentiation, primary screen, cell-based, flow cytometry, MLPCN library; ER-HoxA9 myeloid progenitors, lysozyme-GFP differentiation; calls only at 10 µM; 360,000 tested, 1% active;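 active means normalized GFP-positive differentiation at or above the plate's own cutoff, the solvent-only control mean plus 3 SD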;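 further: cells exposed to compound for four days before flow analysis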
MC4R antag cAMP: MC4R antagonists of cAMP signaling, primary screen, cell-based, TR-FRET, antagonist arm of biased-ligand search; Melanocortin receptor 4 (Homo sapiens), P32245; MC4R-expressing cells, MTII-stimulated cAMP, LANCE TR-FRET; inhibition, % at 6.5 µM; 360,000 tested, 0.48% active;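 active means inhibition above its plate's cutoff, the mean of tested wells on that plate plus 3 SD, cut at about 29% in these data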
Target sequence (P32245 whole entry, looked up): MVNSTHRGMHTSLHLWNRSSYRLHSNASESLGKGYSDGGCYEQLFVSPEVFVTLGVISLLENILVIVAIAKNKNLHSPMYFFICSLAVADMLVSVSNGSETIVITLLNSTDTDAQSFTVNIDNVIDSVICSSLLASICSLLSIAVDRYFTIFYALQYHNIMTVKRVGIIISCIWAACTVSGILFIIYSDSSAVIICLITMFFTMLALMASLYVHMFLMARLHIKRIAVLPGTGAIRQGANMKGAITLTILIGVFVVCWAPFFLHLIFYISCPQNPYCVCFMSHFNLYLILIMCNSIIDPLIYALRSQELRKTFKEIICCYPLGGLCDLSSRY
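Material – human MC4R-expressing U2OS cells · Repeats – no replicates · Detection – TR-FRET with Eu-cAMP and labeled anti-cAMP, 671 nm · Times – compound 30 min, challenge 1 h, detection 1 h · Compound – single nominal compound dose of 6.5 µM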
Exocytosis inh: LAMP-1 surface exposure blockers, TALL-104 cells – cell-based, flow cytometry, MLPCN library, primary screen | 360,000 tested, 0.66% active | TALL-104 LAMP-1 surface exposure; cells stimulated with thapsigargin and PMA | inhibition, % at 10 µM | AID 651702, 2012;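 active means inhibition above about 55%, limit read from the data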
MC4R barr agon: MC4R agonists recruiting beta-arrestin, primary screen, cell-based, luminescence, agonist arm of biased-ligand search; 360,000 tested, 0.98% active; Melanocortin receptor 4 (Homo sapiens), P32245; activation, % at 8.9 µM; U2OS MC4R beta-arrestin complementation; percent of melanotan II response, DMSO zero;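 active means activation above a per-plate cutoff, the mean activation of sample wells on that plate plus 3 SD, cut at about 8% in these data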
EBI2 conf: EBI2 antagonist hit retest, beta-arrestin, confirmation, cell-based, single concentration, luminescence, 7a,25-OHC stimulation. shares compounds with EBI2 block. 7a,25-OHC antagonism. inhibition, % at 5 µM. 2,400 tested, 29% active;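 active means inhibition of at least 50%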
EBI2 agonist: EBI2 agonist activity of antagonist hits, confirmation, counter-screen for EBI2 antagonist project, cell-based, single concentration, agonist mode, luminescence; activation, % at 5 µM; AID 652000, 2013; shares compounds with EBI2 block; 2,400 tested, under 10 active; EBI2-expressing cells, 60 min; 0% vehicle, 100% 7α,25-dihydroxycholesterol control;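 active means activation of at least 50%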
bGal cs: E. coli beta-galactosidase enzyme inhibition, confirmation, counter-screen for EBI2 antagonist project, biochemical, luminescence, single concentration | shares compounds with EBI2 block | purified beta-galactosidase, luminescent Galacton Star, 15 min | inhibition, % at 5 µM | 2,400 tested, 1% active | AID 652176, 2013;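 active means replicate-average signal at least 3 plate SD below neutral wells, shown as high inhibition, flagging enzyme-inhibiting false positives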;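 further: higher means stronger loss of beta-gal luminescence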
A number is an active result; . = inactive; / = no result given.

SMILES | EBI2 block | Myeloid diff MLP | MC4R antag cAMP | Exocytosis inh | MC4R barr agon | EBI2 conf | EBI2 agonist | bGal cs
CCC1(c2ccccc2)NC(=O)N(CC(=O)Nc2cc(S(=O)(=O)N3CCCCC3)ccc2OC(C)C)C1=O (stereo not given) | . | . | . | . | . | / | / | /
Cc1ccc(Nc2ccc(C(=O)NCCc3ccccc3)cn2)cc1 | 83 | . | . | . | . | 58 | . | .
CCc1cc2c(-c3ccccc3)cc(=O)oc2cc1OCC(C)=O | . | . | . | . | . | / | / | /
Cc1ccc2nc(-c3ccc(C#N)cc3)c(Cc3ccccc3C(F)(F)F)n2c1 | 47 | . | / | . | / | . | . | .
CC(=O)N/C(=N/c1nc(C)cc(C)n1)Nc1cccc(C)c1 | . | . | . | . | . | / | / | /
O=C1CC2(CCN(C(=O)c3ccccc3Cl)CC2)Oc2ccccc21 | . | . | . | . | . | / | / | /
c1cc(CNc2ccc3c(c2)OCO3)ccn1 | . | . | . | . | . | / | / | /
Cc1cnc(NC(=O)CSc2nc3ccccc3s2)s1 | . | . | . | . | . | / | / | /
CC(CCc1ccccc1)NC(=O)C1CCCN(C(=O)c2cc3sccc3n2C)C1 (stereo not given) | 59.9 | . | . | . | . | . | . | .
NC(=S)NN=Cc1c[nH]c2nccnc12 | 48 | . | . | . | . | 51 | . | .
COc1ccc(CCC(=O)N2CCN(S(=O)(=O)c3ccc(OC(F)(F)F)cc3)CC2)cc1 | 54 | . | . | . | . | . | . | .
CC(C)(CC(=O)O)CC(=O)NCc1c(Cl)cccc1Oc1ccccc1 | . | . | . | . | . | / | / | /
COc1cccc(/C=C/C(=O)N2CCN(S(=O)(=O)c3ccccc3)CC2)c1 | 89.9 | . | . | . | . | 62.5 | . | .
CCCCn1c(N)c(N(CCC(C)C)C(=O)COC(=O)/C=C/c2ccc(F)cc2)c(=O)[nH]c1=O | . | . | . | . | . | / | / | /
Nc1sc(-c2ccccc2)cc1C(=O)N1CCNCC1 | 46 | . | / | . | / | . | . | .
Cc1ccc(C)c(Nc2ccc(C(=O)NCCc3ccccc3)cn2)c1 | . | . | . | . | . | / | / | /
COc1cccc(OCCNc2cc(N3CCOCC3)ccc2[N+](=O)[O-])c1 | 44 | . | . | . | . | . | . | .
Cc1ccc2c(c1)cc(C(=O)N1CCN(c3ccccn3)CC1)n2C | 46.7 | . | . | . | . | . | . | .
COc1ccc(NC(=O)N2CCC(C(=O)c3ccc(F)cc3)CC2)cc1 | 53.1 | . | . | . | . | . | . | .
COc1ccc(OCCN2CCC(C(=O)NC(c3ccc(F)cc3)c3ccc4ccccc4n3)CC2)cc1 (stereo not given) | 53 | . | . | . | . | . | . | .
COc1ccc(-c2nnc(SCC(=O)Nc3ccccc3OC)o2)cc1 | . | . | . | . | . | / | / | /
O=C(CN(C(=O)c1csnn1)c1ccc(F)cc1)NCc1ccc2c(c1)OCO2 | . | . | . | . | . | / | / | /
O=C(/C=C/c1ccc(F)cc1)N1CCN(S(=O)(=O)/C=C/c2ccccc2)CC1 | 94.6 | . | . | . | . | 88.9 | . | .
Fc1ccc(NC(=S)NC2CCN(Cc3ccccc3)CC2)cc1 | . | . | . | . | . | / | / | /
COc1ccc(-c2oc3c(c2C#CC(C)(C)O)C(OC)CCC3)cc1 (stereo not given) | . | . | / | . | / | / | / | /
